Measurements taken from paper PMC6790403 (International Journal of Nanomedicine, 2019).
Marks after values point to notes of the source that are not given here.

Tests used:
Cardiac toxicity study = type: in vivo, female BALB/c mice; conditions: BALB/c mice
How it was run: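 Female BALB/c mice (~25 g, n=3 per group) received three consecutive IV injections totalling […] DOX, given as free drug or drug-equivalent nanoparticles. Controls were untreated/saline and blank nanoparticles. Weight was recorded every 48 hrs, and […] was taken under light anaesthesia 14 days after the last dose. Hearts were then excised and weighed, and SOD was kit-assayed in heart homogenate (ice-cold PBS, 10 mL/g).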

SKBR-3 cells [1] = assay: Cytotoxicity by MTT assay; type: cell-based; conditions: Homo sapiens, SK-BR-3
How it was run: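 SKBR-3 cells were grown in McCoy's 5A with 10% FBS, penicillin and streptomycin at 37°C under 5% CO2. Test compound was applied over a dose range in a time-dependent MTT assay. Growth inhibition was expressed as a percentage relative to controls, and IC50 was derived from the dose response.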

SKBR-3 cells [2] = assay: Apoptosis study by annexin V FITC; type: cell-based, human; conditions: SKBR3 cells, 24 hrs, at respective IC50
How it was run: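 SKBR-3 cells seeded at 1×10^5 cells per well in McCoy's medium at 37°C and exposed to test compound for 24 hrs. Cells were then trypsinized, pelleted at 3000 rpm for 3 mins and PBS-washed. They were stained with FITC-annexin V plus propidium iodide, and the apoptotic fraction was quantified by flow cytometry.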

MCF-7 cells = assay: Cell cycle distribution analysis; type: cell-based, human; conditions: 24 hrs, at respective IC50
SKBR-3 tumor = assay: In vivo therapeutic study on tumor-bearing xenograft mice; design: species or system athymic nude mice; conditions: for average tumor volume: three IV doses of DOX 3 mg/kg on alternate days
How it was run: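 Athymic nude mice (CAnN.Cg-Foxn, 6 weeks, ~20 g) were inoculated subcutaneously in the left rear flank with 1×10^7 SKBR-3 cells in 200 μL medium. At 100–150 mm3, groups of three received IV saline or test compound, three doses of DOX 3 mg/kg equivalent on alternate days. Tumours were caliper-measured, body weight was monitored, and excised tumours were weighed after sacrifice (mean ± SD, n=3).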

SKBR-3 cells [3] = assay: Cell cycle distribution analysis; type: cell-based, human; conditions: 24 hrs, at respective IC50
How it was run: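 After 24 hrs of exposure to test compound (SKBR-3 seeded at 1×10^5 cells per well), cells were collected and washed thrice in sterile PBS pH 7.4. They were fixed in chilled 70% ethanol and stained with propidium iodide (20 µg/mL) for 30 mins. DNA content was acquired over 15,000 events per sample, and phase distribution was compared with untreated control.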

Pharmacokinetic study = type: in vivo, BALB/c mice
[4] = BALB/c, mouse, plasma, iv, 10 mg/kg
[5] = plasma DOX, IV bolus, 10 mg/kg DOX or equivalent, BALB/c mice

AUC(0-inf) (Pharmacokinetic study; [4]): 2930 ± 205 ng·h/mL | AUC(0-t) (Pharmacokinetic study; [4]): 2880 ± 199 ng·h/mL | Cmax (Pharmacokinetic study; [4]): 911 ± 50.5 ng/mL | MRT inf (Pharmacokinetic study; [4]): 18.2 ± 0.86 h | MRT last (Pharmacokinetic study; [4]): 16.2 ± 0.99 h | Tmax (Pharmacokinetic study; [4]): 0.25 ± 0.021 h | Vd (Pharmacokinetic study; [4]): 61.9 ± 4.8 L/kg | clearance (Pharmacokinetic study; [4]): 56.7 mL/min/kg | half-life (Pharmacokinetic study; [4]): 17.9 ± 2.1 h | AUMCinf (Pharmacokinetic study; [5]): 53,296.5±2600 hrs.hrs.ng/mL | AUMClast (Pharmacokinetic study; [5]): 46,707.8±2202.6 hrs.hrs.ng/mL
SMILES: COc1cccc2c1C(=O)c1c(O)c3c(c(O)c1C2=O)C[C@@](O)(C(=O)CO)C[C@@H]3O[C@H]1C[C@H](N)[C@H](O)[C@H](C)O1 [DOX, (7S, 9S)-7-[(2R, 4S, 5S, 6S)-4-amino-5-hydroxy-6-methyloxan-2-yl]oxy-6,9,11-trihydroxy-9-(2-hydroxyacetyl)-4-methoxy-8,10-dihydro-7H-tetracene-5,12-dione]
Heart weight (Cardiac toxicity study; 2 weeks after final dosing): 0.1420 ± 0.025 g | LV fractional shortening (Cardiac toxicity study; 14 days after last dose): significant decrease | histopathology of heart sections (Cardiac toxicity study; hematoxylin and eosin staining): Remarkable changes in degradation in cardiac muscle with vacuolization and edema of the cells | % SOD (Cardiac toxicity study; heart homogenate, 2 weeks after final dosing): 34.02±4.5^a,b % | IC50 (SKBR-3 cells [1]): 14.1 µM | extent of apoptosis (SKBR-3 cells [2]): 19.6% | cell-arrest in S-phase (MCF-7 cells): 8% | Average tumor weights of the excised tumors (SKBR-3 tumor; at the terminal experiment, SKBR-3 tumor, three IV doses of DOX 3 mg/kg): 0.424 ± 0.06 g | average tumor volume (SKBR-3 tumor; day 15, SKBR-3 tumor): 500 mm^3 | average tumor volume (SKBR-3 tumor; day 25, SKBR-3 tumor): 1790 mm^3 | cell-arrest in S-phase (SKBR-3 cells [3]): 22%
